According to ChEMBL document CHEMBL1125212, “Dual-action cephalosporins: cephalosporin 3'-quinolone carbamates” (J Med Chem, 1991):
Converted amounts (≈) assume the structure as drawn.

Assays:
Escherichia coli [1] = experiment: The compound was tested in vitro for minimum inhibitory concentration against Escherichia coli ATCC 25922; format: functional
Procedure, shortened: (§1)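 Agar dilution on Mueller-Hinton agar using 2-fold serial dilutions, giving final 128 to 0.0156 μg/mL (extended to 0.000977 μg/mL where needed). Inoculum was overnight broth culture diluted 100-fold, about 3×10^4 CFU/spot, applied by replicator. MIC read after overnight incubation at 36 °C.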

Escherichia coli [2] = experiment: Minimum inhibitory concentration required to inhibit the activity of Escherichia coli ATCC 25922; format: functional; procedure, shortened: as §1
Escherichia coli [3] = experiment: Minimum inhibitory concentration required to inhibit the activity of Escherichia coli UB1005; format: functional; procedure, shortened: as §1
Escherichia coli [4] = experiment: Minimum inhibitory concentration for inhibition of [14C]- Pen G binding to Escherichia coli UB1005; format: functional
Procedure, shortened: (§2)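 Membranes from sonicated E. coli UB1005 were solubilized. Binding to penicillin-binding proteins was measured as inhibition of [14C]penicillin G binding.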

Escherichia coli [5] = experiment: The compound was tested in vitro for minimum inhibitory concentration against Escherichia coli 257; format: functional; procedure, shortened: as §1
Enterococcus faecalis = experiment: The compound was tested in vitro for minimum inhibitory concentration against Enterococcus faecalis ATCC 29212; format: functional; procedure, shortened: as §1
Escherichia coli [6] = experiment: The compound was tested in vitro for minimum inhibitory concentration against Escherichia coli TEM-1; format: functional; procedure, shortened: as §1
Enterobacter cloacae = experiment: The compound was tested in vitro for minimum inhibitory concentration against Enterobacter cloacae P99; format: functional
Escherichia coli [7] = experiment: Inhibitory activity on replicative DNA biosynthesis in Escherichia coli H560 (permeabilised cells); format: functional, organism-based
Procedure, shortened: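 E. coli H560 cells permeabilized with toluene. ATP-dependent incorporation of [3H]thymidine into trichloroacetic acid-insoluble material was measured. IC50 taken as the concentration giving 50% inhibition.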

Micrococcus luteus = experiment: The compound was tested in vitro for minimum inhibitory concentration against Micrococcus luteus ATCC 9341; format: functional; procedure, shortened: as §1
Proteus mirabilis = experiment: The compound was tested in vitro for minimum inhibitory concentration against Proteus mirabilis 90; format: functional
Procedure, shortened: (§3)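 Proteus MICs by agar dilution on Mueller-Hinton medium containing 3% agar. Serial 2-fold dilutions gave final 128 to 0.0156 μg/mL (further to 0.000977 μg/mL). Inoculum was overnight broth diluted 100-fold, about 3×10^4 CFU/spot. Plates read after overnight incubation at 36 °C.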

Pseudomonas aeruginosa [8] = experiment: The compound was tested in vitro for minimum inhibitory concentration against Pseudomonas aeruginosa 18S/H; format: functional; procedure, shortened: as §1
Escherichia coli [9] = experiment: The compound was evaluated for the inhibition of [14C]- Pen G binding to Escherichia coli UB1005 penicillin-binding protein 1a 90 kDa.; procedure, shortened: as §2
Escherichia coli [10] = experiment: The compound was evaluated for the inhibition of [14C]- Pen G binding to Escherichia coli UB1005 penicillin-binding protein 1b 90 kDa.; procedure, shortened: as §2
Escherichia coli [11] = experiment: The compound was evaluated for the inhibition of [14C]- Pen G binding to Escherichia coli UB1005 penicillin-binding protein 2 66 kDa.; procedure, shortened: as §2
Escherichia coli [12] = experiment: The compound was evaluated for the inhibition of [14C]- Pen G binding to Escherichia coli UB1005 penicillin-binding protein 3 60 kDa.; procedure, shortened: as §2
Pseudomonas aeruginosa [13] = experiment: The compound was tested in vitro for minimum inhibitory concentration against Pseudomonas aeruginosa 8780; format: functional; procedure, shortened: as §1
Proteus vulgaris = experiment: The compound was tested in vitro for minimum inhibitory concentration against Proteus vulgaris 1028 BC; format: functional; procedure, shortened: as §3
Staphylococcus aureus [14] = experiment: The compound was tested in vitro for minimum inhibitory concentration against Staphylococcus aureus 67-0; format: functional; procedure, shortened: as §1
Staphylococcus aureus [15] = experiment: (§4) The compound was tested in vitro for minimum inhibitory concentration against Staphylococcus aureus 753; format: functional; procedure, shortened: as §1
Streptococcus pyogenes = experiment: The compound was tested in vitro for minimum inhibitory concentration against Streptococcus pyogenes; format: functional
Procedure, shortened: (§5)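 Streptococci tested by agar dilution on brain heart infusion agar with 20 units/mL bovine liver catalase. Final drug range 128 to 0.0156 μg/mL by 2-fold steps, extended to 0.000977 μg/mL when required. Inoculum about 3×10^4 CFU/spot from overnight broth diluted 100-fold. MIC after overnight incubation at 36 °C.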

Serratia marcescens = experiment: The compound was tested in vitro for minimum inhibitory concentration against Serratia marcescens 1071; format: functional; procedure, shortened: as §1
Streptococcus pneumoniae = experiment: The compound was tested in vitro for minimum inhibitory concentration against Streptococcus pneumoniae 6301; format: functional; procedure, shortened: as §5
Staphylococcus aureus [16] = experiment: The compound was tested in vitro for minimum inhibitory concentration against Staphylococcus aureus smith; format: functional; procedure, shortened: as §1
Klebsiella pneumoniae = experiment: The compound was tested in vitro for minimum inhibitory concentration against Klebsiella pneumoniae A; format: functional; procedure, shortened: as §1
Citrobacter freundii = experiment: The compound was tested in vitro for minimum inhibitory concentration against Citrobacter Freundii BS-16; format: functional; procedure, shortened: as §1
Staphylococcus aureus [17] = experiment: as §4; format: functional, staphylococcus aureus smith; procedure, shortened: as §1

SMILES | MIC (Escherichia coli [1]) [µg/mL] | MIC (Escherichia coli [4]) [µg/mL] | MIC (Escherichia coli [5]) [µg/mL] | MIC (Enterococcus faecalis) [µg/mL] | MIC (Escherichia coli [6]) [µg/mL] | MIC (Enterobacter cloacae) [µg/mL] | MIC (Micrococcus luteus) [µg/mL] | MIC (Proteus mirabilis) [µg/mL] | MIC (Pseudomonas aeruginosa [8]) [µg/mL] | Inhibitory concentration (Escherichia coli [9]) [µg/mL] | Inhibitory concentration (Escherichia coli [10]) [µg/mL] | Inhibitory concentration (Escherichia coli [11]) [µg/mL] | Inhibitory concentration (Escherichia coli [12]) [µg/mL] | MIC (Pseudomonas aeruginosa [13]) [µg/mL] | MIC (Proteus vulgaris) [µg/mL] | MIC (Staphylococcus aureus [14]) [µg/mL] | MIC (Streptococcus pyogenes) [µg/mL] | MIC (Serratia marcescens) [µg/mL] | MIC (Streptococcus pneumoniae) [µg/mL] | MIC (Staphylococcus aureus [16]) [µg/mL] | other results
NC(=O)CO/N=C(\C(=O)N[C@@H]1C(=O)N2C(C(=O)O)=C(COC(=O)N3CCN(c4cc5c(cc4F)c(=O)c(C(=O)O)cn5C4CC4)CC3)CS[C@H]12)c1csc(N)n1 | 0.063 (≈ 0.0774 µM) | 1 (≈ 1.23 µM) | 0.063 (≈ 0.0774 µM) | 0.5 (≈ 0.614 µM) | 0.063 (≈ 0.0774 µM) | 0.063 (≈ 0.0774 µM) | 0.063 (≈ 0.0774 µM) | 0.5 (≈ 0.614 µM) | 1 (≈ 1.23 µM) | 2 | 10 | 100 | < 0.1 | 2 (≈ 2.46 µM) | 0.063 (≈ 0.0774 µM) | 4 (≈ 4.92 µM) | 0.031 (≈ 0.0381 µM) | 0.125 (≈ 0.154 µM) | 0.031 (≈ 0.0381 µM) | 1 (≈ 1.23 µM) | MIC (Escherichia coli [2]): 0.06 µg/mL (≈ 0.0737 µM); MIC (Escherichia coli [3]): 1 µg/mL (≈ 1.23 µM); IC50 (Escherichia coli [7]): 1.2 µg/mL (≈ 1.47 µM); MIC (Staphylococcus aureus [15]): 2 µg/mL (≈ 2.46 µM); MIC (Klebsiella pneumoniae): 0.125 µg/mL (≈ 0.154 µM)
N#CCC(=O)N[C@@H]1C(=O)N2C(C(=O)O)=C(COC(=O)N3CCN(c4cc5c(cc4F)c(=O)c(C(=O)O)cn5C4CC4)CC3)CS[C@H]12 | 0.063 (≈ 0.0962 µM) | 1 (≈ 1.53 µM) | 0.063 (≈ 0.0962 µM) | 4 (≈ 6.11 µM) | 0.063 (≈ 0.0962 µM) | < 0.016 | 0.125 (≈ 0.191 µM) | 0.5 (≈ 0.764 µM) | 0.5 (≈ 0.764 µM) | > 100 | > 100 | > 100 | 100 | 1 (≈ 1.53 µM) | 0.031 (≈ 0.0474 µM) | 2 (≈ 3.06 µM) | 0.031 (≈ 0.0474 µM) | 0.125 (≈ 0.191 µM) | 0.031 (≈ 0.0474 µM) | 0.25 (≈ 0.382 µM) | MIC (Citrobacter freundii): 0.063 µg/mL (≈ 0.0962 µM); MIC (Escherichia coli [2]): 0.06 µg/mL (≈ 0.0917 µM); MIC (Escherichia coli [3]): 1 µg/mL (≈ 1.53 µM); IC50 (Escherichia coli [7]): 1 µg/mL (≈ 1.53 µM); MIC (Staphylococcus aureus [15]): 1 µg/mL (≈ 1.53 µM); MIC (Klebsiella pneumoniae): 0.125 µg/mL (≈ 0.191 µM)
Nc1nc(/C(=N/OCC(=O)O)C(=O)N[C@@H]2C(=O)N3C(C(=O)O)=C(COC(=O)N4CCN(c5cc6c(cc5F)c(=O)c(C(=O)O)cn6C5CC5)CC4)CS[C@H]23)cs1 | 0.031 (≈ 0.038 µM) | 1 (≈ 1.23 µM) | 0.031 (≈ 0.038 µM) | 1 (≈ 1.23 µM) | 0.063 (≈ 0.0773 µM) | 0.063 (≈ 0.0773 µM) | 0.5 (≈ 0.614 µM) | 0.125 (≈ 0.153 µM) | 1 (≈ 1.23 µM) | 100 | 10 | > 100 | < 0.1 | 1 (≈ 1.23 µM) | 0.125 (≈ 0.153 µM) | 4 (≈ 4.91 µM) | 0.063 (≈ 0.0773 µM) | 0.25 (≈ 0.307 µM) | 0.125 (≈ 0.153 µM) | 0.5 (≈ 0.614 µM) | MIC (Citrobacter freundii): 0.125 µg/mL (≈ 0.153 µM); MIC (Escherichia coli [2]): 0.03 µg/mL (≈ 0.0368 µM); MIC (Escherichia coli [3]): 1 µg/mL (≈ 1.23 µM); IC50 (Escherichia coli [7]): 1.7 µg/mL (≈ 2.09 µM); MIC (Staphylococcus aureus [15]): 4 µg/mL (≈ 4.91 µM); MIC (Klebsiella pneumoniae): 0.125 µg/mL (≈ 0.153 µM)
CC(=O)OCC1=C(C(=O)O)N2C(=O)[C@@H](NC(=O)COc3ccccc3)[C@H]2SC1 | 128 (≈ 315 µM) | > 128 | 64 (≈ 157 µM) | 32 (≈ 78.7 µM) | 128 (≈ 315 µM) | > 128 | 0.125 (≈ 0.308 µM) | 32 (≈ 78.7 µM) | > 128 | 0.5 | 100 | > 100 | 10 | > 128 | > 128 | 128 (≈ 315 µM) | 0.125 (≈ 0.308 µM) | > 128 | 0.125 (≈ 0.308 µM) | 0.063 (≈ 0.155 µM) | MIC (Citrobacter freundii): > 128 µg/mL; MIC (Staphylococcus aureus [17]): 128 µg/mL (≈ 315 µM); MIC (Klebsiella pneumoniae): 128 µg/mL (≈ 315 µM)
